Series [1] deals with HeLa. In words: Protection against anthrax protective antigen-38/LF-induced cell death in human HeLa cells assessed as MEK1 cleavage at 30 uM treated 90 mins after PA38/LA challenge immunoblotting assay. It is filed as functional, cell-based. In general terms: In western blotting, separated proteins are transferred to a membrane and probed.
The target in series [2] is Matrix metalloproteinase-9 (Homo sapiens) (UniProt P14780). In words: Inhibition of human MMP9 up to 100 uM by fluorescence peptide cleavage assay. The gist of the method:
(§1)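 Pro-MMP-2 or pro-MMP-9 activated with 1 mM APMA (20 min or 2 h, respectively), then used at 10 μg/mL with 5-FAM/QXL520 peptide substrate in kit assay buffer.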

For series [3], the target named is 72 kDa type IV collagenase (Homo sapiens) (UniProt P08253). The series is described as follows: Inhibition of human MMP2 up to 100 uM by fluorescence peptide cleavage assay. The gist of the method: as §1
Chain of 72 kDa type IV collagenase (Homo sapiens) (P08253 110-660 limits assumed): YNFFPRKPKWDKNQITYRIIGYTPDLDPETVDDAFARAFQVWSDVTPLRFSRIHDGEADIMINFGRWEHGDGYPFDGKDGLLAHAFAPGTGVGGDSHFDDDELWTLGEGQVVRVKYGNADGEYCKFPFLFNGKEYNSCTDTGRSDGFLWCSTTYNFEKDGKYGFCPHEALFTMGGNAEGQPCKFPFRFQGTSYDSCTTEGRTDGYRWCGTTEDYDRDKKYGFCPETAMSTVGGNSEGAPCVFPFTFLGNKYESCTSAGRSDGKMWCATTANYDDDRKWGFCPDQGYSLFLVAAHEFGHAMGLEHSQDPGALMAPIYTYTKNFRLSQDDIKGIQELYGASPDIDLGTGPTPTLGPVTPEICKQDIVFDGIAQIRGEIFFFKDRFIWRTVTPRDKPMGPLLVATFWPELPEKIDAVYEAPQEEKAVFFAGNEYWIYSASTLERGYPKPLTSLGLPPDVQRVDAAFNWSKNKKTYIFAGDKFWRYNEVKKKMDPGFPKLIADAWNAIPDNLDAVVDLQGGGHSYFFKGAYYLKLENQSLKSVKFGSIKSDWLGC
Another series addresses T1, Lethal factor (Bacillus anthracis, UniProt P15917).
T1 sequence (P15917 whole entry): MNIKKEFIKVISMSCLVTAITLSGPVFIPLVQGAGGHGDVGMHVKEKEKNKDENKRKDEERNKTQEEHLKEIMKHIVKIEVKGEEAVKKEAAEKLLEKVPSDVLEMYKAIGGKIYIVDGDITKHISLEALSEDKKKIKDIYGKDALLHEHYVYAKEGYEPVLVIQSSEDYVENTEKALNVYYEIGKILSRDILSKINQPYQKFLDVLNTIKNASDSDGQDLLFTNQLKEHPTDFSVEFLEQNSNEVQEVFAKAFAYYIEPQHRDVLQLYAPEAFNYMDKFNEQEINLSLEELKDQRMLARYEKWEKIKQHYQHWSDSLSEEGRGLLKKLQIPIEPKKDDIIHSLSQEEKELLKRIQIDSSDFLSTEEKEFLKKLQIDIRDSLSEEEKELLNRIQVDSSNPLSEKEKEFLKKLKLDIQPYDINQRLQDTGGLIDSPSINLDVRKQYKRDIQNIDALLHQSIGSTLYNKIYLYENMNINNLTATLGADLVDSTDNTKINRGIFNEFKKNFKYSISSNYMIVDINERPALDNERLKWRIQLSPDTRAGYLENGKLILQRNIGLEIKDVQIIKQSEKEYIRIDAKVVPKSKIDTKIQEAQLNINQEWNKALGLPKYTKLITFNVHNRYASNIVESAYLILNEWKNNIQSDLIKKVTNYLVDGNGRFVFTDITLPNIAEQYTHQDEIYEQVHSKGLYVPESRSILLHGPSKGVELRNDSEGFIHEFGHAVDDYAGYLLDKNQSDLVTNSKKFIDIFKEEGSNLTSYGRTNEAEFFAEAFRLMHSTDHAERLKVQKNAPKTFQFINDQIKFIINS
The series is described as follows: Inhibition of Bacillus anthracis lethal factor assessed as cleavage of MAPKK by fluorescence peptide cleavage assay.

Series [4] is described as follows: Chemical stability of the compound. It is filed as physicochemical.
A short description of series [5]: Solubility at 500 uM. It is filed as physicochemical.
The next series concerns RAW264.7. In words: Protection against anthrax protective antigen-38/LF-induced cell death in mouse RAW264.7 cells pretreated for 2 hrs followed by PA38/LA challenge assessed as cell viability measured after 4 hrs by ATPlite assay. It is filed as functional, cell-based. On the technique in general: ATP-based viability assays read luminescence as a measure of living cells.

For series [6], the system named is Bacillus anthracis. In words: Antibacterial activity against Bacillus anthracis Sterene infected in A/J mouse assessed as mouse survival at 25 mg/kg, ip daily after 24 hrs of infection for 8 days relative to control. It is filed as functional, organism-based. Further details: dose 25 mg/kg.
In series [7] the test system is Bacillus anthracis. In words: Antibacterial activity against Bacillus anthracis Sterene infected in A/J mouse assessed as mouse survival at 25 mg/kg, ip daily after 24 hrs of infection for 8 days. It is filed as functional, organism-based. The arrangement: dose 25 mg/kg.
For series [8], the system named is HeLa. In words: Protection against anthrax protective antigen-38/LF-induced cell death in human HeLa cells assessed as MEK1 cleavage at 100 uM treated 90 mins after PA38/LA challenge immunoblotting assay. It is filed as functional, cell-based.
Series [9] deals with HeLa. The series is described as follows: Protection against anthrax protective antigen-38/LF-induced cell death in human HeLa cells assessed as MEK1 cleavage at 300 uM treated 90 mins after PA38/LA challenge immunoblotting assay. It is filed as functional, cell-based.

Structures are written as SMILES. The source made the active and inactive calls. The calls are words filed in the database; no cut-off is given here. Where only a bound is given, the exact number is not on record here.

Chain of Matrix metalloproteinase-9 (Homo sapiens) (P14780 whole entry): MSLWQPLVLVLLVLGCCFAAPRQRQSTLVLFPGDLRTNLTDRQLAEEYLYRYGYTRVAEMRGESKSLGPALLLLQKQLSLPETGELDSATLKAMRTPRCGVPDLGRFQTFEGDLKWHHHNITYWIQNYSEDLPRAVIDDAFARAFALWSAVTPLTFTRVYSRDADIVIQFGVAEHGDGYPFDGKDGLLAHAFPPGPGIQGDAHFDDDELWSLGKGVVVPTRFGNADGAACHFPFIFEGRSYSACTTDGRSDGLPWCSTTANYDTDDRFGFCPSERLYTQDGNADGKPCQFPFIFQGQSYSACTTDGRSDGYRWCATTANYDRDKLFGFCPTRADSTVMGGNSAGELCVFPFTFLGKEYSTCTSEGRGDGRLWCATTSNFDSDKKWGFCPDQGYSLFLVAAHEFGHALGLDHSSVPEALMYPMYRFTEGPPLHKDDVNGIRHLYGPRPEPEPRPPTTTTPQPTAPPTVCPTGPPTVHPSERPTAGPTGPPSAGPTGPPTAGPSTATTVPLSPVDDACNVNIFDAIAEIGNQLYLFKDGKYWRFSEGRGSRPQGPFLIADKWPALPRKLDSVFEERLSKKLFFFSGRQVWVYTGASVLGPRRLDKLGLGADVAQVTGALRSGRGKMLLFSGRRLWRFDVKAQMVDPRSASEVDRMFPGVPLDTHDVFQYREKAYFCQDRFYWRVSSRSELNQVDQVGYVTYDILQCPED

In the case of `CC(C)(C)C(=O)CSC1=NNC(c2ccccc2)S1` (stereo not drawn), the result with HeLa [1] was inactive.

One may read the IC50 as the point on the concentration scale where inhibition reaches its midpoint. For `O=S(=O)(Nc1cccc(C(F)(F)F)c1)c1cccs1`, the result in series [2] and in [3] was inactive. Besides, the half-inhibitory concentration (IC50) at Lethal factor is greater than 100 µM.

On to `Cc1ccc(NS(=O)(=O)c2cccs2)cc1C(F)(F)F`, for which the outcome in [2] and in series [3] was inactive. Further, on Lethal factor, the IC50 was greater than 100 µM.

Take `Cc1csc(NS(=O)(=O)c2ccc([N+](=O)[O-])cc2)c1-c1nc2ccccc2s1`: the Stability in [4] is 99%. Moreover, the 50% inhibitory concentration (IC50) on Lethal factor was 11 µM. The solubility result in [5] is on record as “Insoluble”.

As to `Cc1cc(S(=O)(=O)N[C@H](C(=O)NO)C2CCOCC2)ccc1F`, the outcome with HeLa [1] was Active.

The EC50 is the concentration that produces a half-maximal response. As for `O=S(=O)(Nc1sccc1-c1nc2ccccc2s1)c1ccc2ncsc2c1`, the Stability in series [4] was 99.9%. For the same compound, the EC50 with RAW264.7 came out at 1.6 µM. In addition, the concentration for half-maximal inhibition (IC50) at Lethal factor was 10 µM.

Consider `Cc1ccc(S(=O)(=O)Nc2sccc2-c2nc3ccccc3s2)cc1Cl`, for which the Stability in [4] came to 99%. Besides, in the series on Bacillus anthracis [6], the result was Active. Moreover, the EC50 in the series on RAW264.7 was 1 µM. Besides, the IC50 at Lethal factor was 6.6 µM.

With `CC(C)(C)c1ccc(-c2noc(C(=O)NNC(=S)Nc3ccc(C(F)(F)F)cc3)n2)cc1`, the result in the series with HeLa [1] was Active.

`COc1ccc(-c2ccc(S(=O)(=O)Nc3cccs3)cc2)cc1`: the result in series [2] and in series [3] was inactive. At Lethal factor, the IC50 was greater than 50 µM.

Regarding `Cc1ccc(NS(=O)(=O)c2cccs2)cc1Cl`, the result in series [2] and in series [3] was inactive. The IC50 on Lethal factor was greater than 100 µM.

Consider `O=S(=O)(Nc1cccs1)c1ccc(-c2ccc(Cl)cc2)cc1`, for which the result in [2] and in [3] was inactive. Besides, at Lethal factor, the IC50 was greater than 50 µM.

Take `COc1ccc(-c2ccc(S(=O)(=O)Nc3sccc3-c3nc4ccccc4s3)cc2)cc1`: the Stability in series [4] is 84%. Further, the result with Bacillus anthracis [7] and in the series on HeLa [8] was Active. For the same compound, the EC50 in the series on RAW264.7 stood at 0.506 µM. The 50% inhibitory concentration (IC50) at Lethal factor came out at 3.8 µM. Further, the solubility result in series [5] is “Insoluble”.

For the compound `Cc1csc(NS(=O)(=O)c2cccc(Cl)c2C)c1-c1nc2ccccc2s1`, the 50% inhibitory concentration (IC50) at Lethal factor amounted to 100 µM.

In the case of `Cc1ccc(S(=O)(=O)Nc2cccs2)cc1Cl`, the result in series [2] and in series [3] was inactive. Besides, the IC50 at Lethal factor is greater than 50 µM.

With `O=S(=O)(Nc1sccc1-c1nc2ccccc2s1)c1ccc(Cl)cc1`, the IC50 at Lethal factor came to 15 µM.

Broadly, the Ki is the dissociation constant of the complex between target and ligand, obtained from inhibition or displacement. On to `O=S(=O)(Nc1sccc1-c1nc2ccccc2s1)c1ccc(-c2ccc(Cl)cc2)cc1`, for which, in the series with RAW264.7, the concentration for a half-maximal effect (EC50) was 0.251 µM. Besides, at Lethal factor, the IC50 came out at 3 µM and the Ki worked out at 1.7 µM. In addition, in series [5], the solubility entry was “Insoluble”.

As to `O=S(=O)(Nc1sccc1-c1nc2ccccc2s1)c1ccc(-c2ccc(C(F)(F)F)cc2)cc1`, the half-maximal inhibitory concentration (IC50) at Lethal factor stood at 8 µM.

With `O=S(=O)(Nc1sccc1-c1nc2ccccc2s1)c1ccc(Oc2ccccc2)nc1`, on Lethal factor, the IC50 stood at 43 µM.

With `Cc1ccc(S(=O)(=O)Nc2scc(C)c2-c2nc3ccccc3s2)cc1F`, on Lethal factor, the 50% inhibitory concentration (IC50) was 35 µM.

For `COc1cccc(S(=O)(=O)Nc2scc(C)c2-c2nc3ccccc3s2)c1`, on Lethal factor, the IC50 was found to be 11 µM.

Turning to `COc1ccccc1Oc1ccc(S(=O)(=O)Nc2sccc2-c2nc3ccccc3s2)cc1`, the IC50 at Lethal factor was greater than 50 µM.

As to `Cc1ccc(S(=O)(=O)Nc2scc(C)c2-c2nc3ccccc3s2)cc1[N+](=O)[O-]`, the 50% inhibitory concentration (IC50) at Lethal factor stood at 48 µM.

For `Cc1csc(NS(=O)(=O)c2ccc(-c3ccc(Cl)cc3)cc2)c1-c1nc2ccccc2s1`, at Lethal factor, the IC50 was found to be 12 µM.

As for `O=S(=O)(Nc1sccc1-c1nc2ccccc2s1)c1cccc(-c2ccc(Cl)cc2)c1`, at Lethal factor, the IC50 came out at 18 µM.

For the compound `COc1ccc(-c2ccc(S(=O)(=O)Nc3oncc3-c3nc4ccccc4s3)cc2)cc1`, the 50% inhibitory concentration (IC50) on Lethal factor was greater than 100 µM.

With `O=S(=O)(Nc1sccc1-c1nc2ccccc2s1)c1ccccc1`, the half-maximal inhibitory concentration (IC50) at Lethal factor was found to be 39 µM.

On to `Cc1cc(S(=O)(=O)Nc2sccc2-c2nc3ccccc3s2)ccc1F`, for which, at Lethal factor, the 50% inhibitory concentration (IC50) is 12 µM.

For `Cc1nccc(-c2cccc(S(=O)(=O)Nc3sccc3-c3nc4ccccc4s3)c2)n1`, the IC50 at Lethal factor is 12 µM.

Regarding `Cc1ccc(S(=O)(=O)Nc2sccc2-c2nc3ccccc3s2)cc1F`, the half-maximal inhibitory concentration (IC50) at Lethal factor was 11 µM.

In the case of `COc1ccc(-c2ccc(S(=O)(=O)NCCc3nc4ccccc4s3)cc2)cc1`, the IC50 on Lethal factor is greater than 50 µM.

As for `O=S(=O)(Nc1sccc1-c1nc2ccccc2s1)c1cccc(-c2ccccc2)c1`, the half-maximal inhibitory concentration (IC50) at Lethal factor is 13 µM.

For the compound `O=S(=O)(Nc1ccccc1)c1cccs1`, the result in [2] and in series [3] was inactive. Besides, the concentration for half-maximal inhibition (IC50) at Lethal factor was greater than 100 µM.

Regarding `Cc1csc(NS(=O)(=O)c2ccc(F)cc2)c1-c1nc2ccccc2s1`, the half-inhibitory concentration (IC50) at Lethal factor is greater than 100 µM.

Turning to `Cc1ccc(-c2ccc(S(=O)(=O)Nc3sccc3-c3nc4ccccc4s3)cc2)cc1`, the 50% inhibitory concentration (IC50) at Lethal factor worked out at 28 µM.

Turning to `Nc1ccc(Nc2ccc(N)cc2S(=O)(=O)O)cc1`, the outcome with HeLa [9] was Active.

In the case of `Cc1csc(NS(=O)(=O)c2ccc(C(C)(C)C)cc2)c1-c1nc2ccccc2s1`, the half-maximal inhibitory concentration (IC50) on Lethal factor was greater than 100 µM.

As to `O=S(=O)(Nc1sccc1-c1nc2ccccc2s1)c1ccc(Cl)cc1F`, the IC50 on Lethal factor turned out to be 18 µM.

In the case of `Cc1csc(NS(=O)(=O)c2cccc(Cl)c2)c1-c1nc2ccccc2s1`, the half-maximal inhibitory concentration (IC50) on Lethal factor was greater than 100 µM.

Turning to `CCOC(=O)CCc1c(CC(=O)OCC)c[nH]c1/C=N/O`, the outcome in the series on HeLa [1] was inactive.

Source of the values: ChEMBL document CHEMBL1151859, “Structure-activity relationship studies of a novel series of anthrax lethal factor inhibitors” (Bioorg Med Chem, 2009).
